Experimental data gathered from unrelated publications.
Target: Serine/threonine-protein kinase haspin (HASPIN, Homo sapiens, UniProt Q8TF76)
One construct used (Q8TF76 1-798): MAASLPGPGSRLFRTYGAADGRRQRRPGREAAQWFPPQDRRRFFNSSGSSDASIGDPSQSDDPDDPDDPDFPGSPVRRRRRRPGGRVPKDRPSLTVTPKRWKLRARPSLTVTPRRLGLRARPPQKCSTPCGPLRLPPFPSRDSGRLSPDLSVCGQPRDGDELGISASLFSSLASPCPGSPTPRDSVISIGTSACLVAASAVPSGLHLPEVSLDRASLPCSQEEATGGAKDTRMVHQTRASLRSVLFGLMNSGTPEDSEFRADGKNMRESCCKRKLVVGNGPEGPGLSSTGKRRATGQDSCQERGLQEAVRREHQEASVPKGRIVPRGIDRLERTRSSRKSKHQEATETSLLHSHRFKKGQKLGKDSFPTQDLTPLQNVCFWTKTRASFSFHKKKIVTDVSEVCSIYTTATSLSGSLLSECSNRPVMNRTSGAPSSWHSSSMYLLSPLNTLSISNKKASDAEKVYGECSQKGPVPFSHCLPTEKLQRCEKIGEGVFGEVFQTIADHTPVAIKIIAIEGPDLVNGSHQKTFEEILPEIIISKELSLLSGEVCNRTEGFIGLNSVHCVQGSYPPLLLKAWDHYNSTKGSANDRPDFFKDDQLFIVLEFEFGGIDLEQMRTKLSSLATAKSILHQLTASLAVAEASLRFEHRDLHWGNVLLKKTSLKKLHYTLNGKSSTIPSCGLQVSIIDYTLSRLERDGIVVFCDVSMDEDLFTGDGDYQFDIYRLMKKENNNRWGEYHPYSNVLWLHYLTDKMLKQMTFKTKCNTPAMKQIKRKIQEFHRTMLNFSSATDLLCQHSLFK

| SMILES | observed | action | technique | tested at | quantity | result |
| --- | --- | --- | --- | --- | --- | --- |
| CCN(CC)CCNC(=O)c1c(C)[nH]c(/C=C2\C(=O)Nc3ccc(F)cc32)c1C | enzyme activity | inhibitor | – | 0.3 µM | inhibition | 32% |
| CCN(CC)CCNC(=O)c1c(C)[nH]c(/C=C2\C(=O)Nc3ccc(Cl)cc32)c1C | enzyme activity | inhibitor | – | 0.5 µM | remaining activity | 82.9% |
| CC(=O)Nc1c(C(C)=O)c(=O)n(C)c2nc(-c3ccc(Cl)cc3Cl)c(-c3ccc(Cl)cc3)cc12 | cell-free assay | – | competition with immobilised ligand | 1 µM | remaining binding | 100% |
| Nc1ncnc2occ(-c3ccc(NC(=O)Nc4cc(C(F)(F)F)ccc4F)cc3)c12 | cell-free assay | – | – | 20 µM | remaining signal | 43% |
| COc1ccc2c(O[C@@H]3C[C@H]4C(=O)N[C@]5(C(=O)O)CC5/C=C\CCCCC[C@H](NC(=O)OC5CCCC5)C(=O)N4C3)cc(-c3csc(NC(=O)C(C)C)n3)nc2c1C (stereo partly shown) | cell-free assay | – | competition with immobilised ligand | 1 µM | remaining binding | 97% |
| Cc1ccc(Nc2nccc(N(C)c3ccc4c(C)n(C)nc4c3)n2)cc1S(N)(=O)=O | enzyme activity | inhibitor | – | 0.3 µM | inhibition | 0% |
| COc1cc(-c2cc(-c3ccc(N4CCNCC4)cc3)cnc2C)cc(OC)c1OC | enzyme activity | inhibitor | – | 1 µM | inhibition | 3% |
| O=C(Nc1ccc(Oc2ccc(F)cc2)cc1)N1CCc2ncccc2[C@H]1c1ccc(F)cc1 | cell-free assay | – | competition with immobilised ligand | 1 µM | remaining binding | 85% |
| Cn1cncc1C1=CN(c2ncnc3[nH]cnc23)CCS1 | enzyme activity | inhibitor | radiometric | 2 µM | inhibition | 88.4% |
| Cc1sc(C(=O)NC2COC2)cc1-n1cc(NC(=O)Nc2c(F)cccc2Cl)cn1 | enzyme activity | inhibitor | – | 10 µM | remaining activity | 92.4% |
| CC/C(=N\NC(=O)NCc1cccc(O)c1)c1ccc(O)c(C)c1O | enzyme activity | inhibitor | – | 0.1 µM | inhibition | -0.2% |
| CNC(=O)c1cc(Oc2ccc(NC(=O)Nc3ccc(Cl)c(C(F)(F)F)c3)cc2)ccn1 | enzyme activity | inhibitor | – | 0.3 µM | inhibition | 8% |
| CC(=O)c1c(NS(C)(=O)=O)c2cc(-c3ccc(Cl)cc3)c(-c3ccc(Cl)cc3Cl)nc2n(C)c1=O | cell-free assay | – | competition with immobilised ligand | 1 µM | remaining binding | 92% |
| Cn1cnc(Br)c1C1=CN(c2ncnc3[nH]cnc23)CCS1 | enzyme activity | inhibitor | radiometric | 2 µM | inhibition | 88.8% |
| CCN(CC)c1ccc(C2=NNC(=O)CC2C)cc1[N+](=O)[O-] (stereo not shown) | enzyme activity | inhibitor | – | 10 µM | remaining activity | 106% |
| CC(C)(C)c1nc2c(s1)c1nc(N)ncc1c1ccc(NS(=O)(=O)c3c(F)cccc3F)c(F)c12 | enzyme activity | inhibitor | radiometric | 1 µM | remaining activity | 118% |
| O=c1c2ccccc2[nH]c(=S)n1CCN1CCC(=C(c2ccc(F)cc2)c2ccc(F)cc2)CC1 | enzyme activity | inhibitor | – | 0.5 µM | remaining activity | 95.4% |
| CN(C)C(=O)Cn1cc(-c2nc([C@@](C)(c3ccc(-c4cnc(N)nc4)cc3)C3CC3)no2)cn1 | cell-free assay | – | competition with immobilised ligand | 1 µM | remaining binding | 100% |
| O=C(Nc1cnn(-c2csc(C(=O)NC3COC3)c2)c1)Nc1ccccc1Cl | enzyme activity | inhibitor | – | 5 µM | remaining activity | 112% |
| Cc1c(NC(=O)c2cc(C(N)=O)nc3cc(F)ccc23)c(C(F)(F)F)nn1Cc1ccc(C(C)(C)C)cc1 | cell-free assay | – | competition with immobilised ligand | 1 µM | remaining binding | 100% |
| O=C1Nc2ccc(Cl)cc2C1=Cc1cc(Cl)c(O)c(Cl)c1 | cell-free assay | – | – | 0.5 µM | remaining signal | 8.65% |
| C[C@@H]1CN(c2cc(-c3nn(C)c4ccc(OC5(C)CC5)cc34)ncn2)C[C@H](C)O1 | cell-free assay | – | competition with immobilised ligand | 1 µM | remaining binding | 99% |
| N#CCCc1ccc2c(c1)-c1[nH]c3ccc([N+](=O)[O-])cc3c1CC(=O)N2 | cell-free assay | – | – | 0.5 µM | remaining signal | 110% |
| N#Cc1ccc(Nc2ccc3[nH]c(=O)[nH]c3c2)c(Cl)c1 | cell-free assay | – | competition with immobilised ligand | 1 µM | remaining binding | 100% |
| CN1CC(Oc2cnc(C#N)cc2-c2ccn3nc(NC(=O)C4CC4)cc3c2)C1 | enzyme activity | inhibitor | – | 1 µM | inhibition | 3% |
